This is an account of results in ChEMBL document CHEMBL1122001, “Darmstoff analogues. 2. Ring and side-chain effects on smooth-muscle contraction” (1982).

Each structure is given as a SMILES string. Active and inactive are the calls of the source. No cut-off for these calls is given here.

Assay type in all cases: functional
The species entered for assay [1] is Cavia porcellus. Kind of assay: Compound was tested for its ability to cause contraction of guinea pig ileum; Inactive.
For assay [2], the species on record is Cavia porcellus. Kind of assay: Compound was tested for its ability to cause contraction of guinea pig ileum; Active.
For assay [3], the species on record is Cavia porcellus. Kind of assay: Potency for guinea pig ileum contraction relative to acetylcholine. The essentials: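 Ileal strip held in an oxygenated (95% O2/5% CO2) buffer bath under 1-g tension, with contraction magnitude recorded on a dynograph. An acetylcholine control response curve was run first, then a test compound curve after tissue recovery. The value is the ratio of the doses giving 50% of maximal response.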

For assay [4], the species on record is Cavia porcellus. Kind of assay: Concentration required for half-maximal contraction of guinea pig ileum.

As to `CCCCCCCCCCCCCCCC1COC(COP(=O)(O)O)CO1` (stereo not drawn), the result in the assay listed under Cavia porcellus [1] was inactive. As to `CCCCCCCCCCCCCCCC1OC(COP(=O)(O)O)CS1` (stereo not drawn), in the assay filed under Cavia porcellus [1], the result was inactive. As to `CCCCCCCCCCCCCCCC1CCC(COP(=O)(O)O)C1` (stereo not drawn), in the assay filed under Cavia porcellus [1], the result was inactive. In the case of `CCCCCCCC/C=C/CCCCCCCC1OCC(COP(=O)([O-])O)O1.[Na+]` (cis isomer), the outcome in the assay listed under Cavia porcellus [2] was Active. For the same compound, the Potency in the assay listed under Cavia porcellus [3] was 0.4%. In the case of `CCCCCCCC/C=C/CCCCCCCC1COC(COP(=O)([O-])O)CO1.[Na+]` (stereo not drawn), the result in the assay filed under Cavia porcellus [2] was Active. The compound also returned a Potency in the assay listed under Cavia porcellus [3] of 0.05%. Also, in the assay filed under Cavia porcellus [4], the Concentration is 16 µM. With `CCCCCCCC/C=C/CCCCCCCC1CCC(COP(=O)(O)O)C1` (cis isomer), in the assay listed under Cavia porcellus [1], the result was inactive.

Take `CCCCCCCCCCCCCCCC1CCC(COP(=O)(O)O)O1` (stereo not drawn): the outcome in the assay filed under Cavia porcellus [1] was inactive. For `CCCCCCCC/C=C/CCCCCCCC1CCC(COP(=O)(O)O)O1` (stereo not drawn), in the assay listed under Cavia porcellus [1], the result was inactive. Regarding `CCCCCCCCCCCCCCCC1OCC(COP(=O)(O)O)O1` (stereo not drawn), in the assay filed under Cavia porcellus [1], the result was inactive. On the same count and under the same terms, under `CCCCCCCC/C=C/CCCCCCCC1OC(COP(=O)(O)O)CS1` (cis isomer) stands “inactive”.
